Measured values taken from ChEMBL document CHEMBL1157264, “Hispidin derivatives from the mushroom Inonotus xeranticus and their antioxidant activity” (J Nat Prod, 2006).
The source made the active and inactive calls. The calls are words filed in the database; no cut-off is given here.

What was measured:
Format in all cases: functional
[1] = Antioxidant activity assessed as superoxide radical anion scavenging activity after 30 mins by microplate reader
Method in brief: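 Xanthine/xanthine oxidase system: 50 mM potassium phosphate pH 7.8, 1 mM EDTA, 0.04 mM NBT, 0.18 mM xanthine, 250 mU/mL xanthine oxidase plus sample, 30 min at 37 °C in the dark. NBT-formazan read at 560 nm, background from a no-enzyme control subtracted. IC50 derived; BHA reference.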

[2] = Antioxidant activity assessed as ABTS radical scavenging activity after 12 hrs by ELISA; conditions: in the assay text read “after 6 mins” for “after 12 hrs”
Method in brief: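 ABTS dissolved in water at 7 mM, reacted with 2.45 mM potassium persulfate (final) and left 12 h in the dark at room temperature to form ABTS•+. Radical solution (A734 0.700) added to samples in EtOH, absorbance read after mixing for up to 6 min. IC50 derived; vitamin E reference.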

[3] = system: Radical scavenging activity; experiment: Antioxidant activity assessed as DPPH radical scavenging activity for 20 mins by ELISA
Method in brief: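 Samples in DMSO added to 150 µM DPPH in ethanol, vortexed, incubated 20 min at room temperature, absorbance read at 517 nm. Activity taken from the absorbance difference versus DMSO control; vitamin E and caffeic acid references.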

Molecule	IC50 [1] [µM]	IC50 [2] [µM]	Activity [3]
COC1(CC(C)=O)Oc2cc(/C=C/c3ccc(O)c(O)c3)oc(=O)c2/C1=C/c1ccc(O)c(O)c1 (stereo not given) [PHELLIGRIDIN F]	40	11.4	inactive
COc1ccc(O)c(C(C)(C)C)c1.COc1ccc(O)cc1C(C)(C)C [BUTYLATED HYDROXYANISOLE]	10	–	–
COC1(C)Oc2cc(/C=C/c3ccc(O)c(O)c3)oc(=O)c2/C1=C/c1ccc(O)c(O)c1 (stereo not given) [INOSCAVIN B]	95	–	inactive
VITAMIN E	–	6	–
CC1=CC(=O)C2(O1)c1c(cc(/C=C/c3ccc(O)c(O)c3)oc1=O)OC2c1ccc(O)c(O)c1 (stereo not given) [INOSCAVIN A]	78	–	inactive

The next lines start with results.

IC50 [1] [µM]	IC50 [2] [µM]	Molecule	Activity [3]
20	10.7	COc1cc(/C=C/c2cc3c(c(=O)o2)C2(OC(C)=CC2=O)C(c2ccc(O)c(O)c2)O3)ccc1O (stereo not given) [METHYLINOSCAVIN A]	inactive
38	13.1	COc1cc(/C=C/c2cc3c(c(=O)o2)/C(=C/c2ccc(O)c(O)c2)C(C)(OC)O3)ccc1O (stereo not given) [METHYLINOSCAVIN B]	inactive
